Measured values reported in ChEMBL document CHEMBL1149569, “Aminopyrrolidineamide inhibitors of site-1 protease” (Bioorg Med Chem Lett, 2007).
Active and inactive are the calls of the source. No cut-off for these calls is given here.

Key:
[1] = biological target: T1, Membrane-bound transcription factor site-1 protease (Homo sapiens, UniProt Q14703); experiment: Inhibition of human S1P expressed in CHOK1 cells; assay type: cell-based, CHO-K1
T1 sequence (Q14703 whole entry): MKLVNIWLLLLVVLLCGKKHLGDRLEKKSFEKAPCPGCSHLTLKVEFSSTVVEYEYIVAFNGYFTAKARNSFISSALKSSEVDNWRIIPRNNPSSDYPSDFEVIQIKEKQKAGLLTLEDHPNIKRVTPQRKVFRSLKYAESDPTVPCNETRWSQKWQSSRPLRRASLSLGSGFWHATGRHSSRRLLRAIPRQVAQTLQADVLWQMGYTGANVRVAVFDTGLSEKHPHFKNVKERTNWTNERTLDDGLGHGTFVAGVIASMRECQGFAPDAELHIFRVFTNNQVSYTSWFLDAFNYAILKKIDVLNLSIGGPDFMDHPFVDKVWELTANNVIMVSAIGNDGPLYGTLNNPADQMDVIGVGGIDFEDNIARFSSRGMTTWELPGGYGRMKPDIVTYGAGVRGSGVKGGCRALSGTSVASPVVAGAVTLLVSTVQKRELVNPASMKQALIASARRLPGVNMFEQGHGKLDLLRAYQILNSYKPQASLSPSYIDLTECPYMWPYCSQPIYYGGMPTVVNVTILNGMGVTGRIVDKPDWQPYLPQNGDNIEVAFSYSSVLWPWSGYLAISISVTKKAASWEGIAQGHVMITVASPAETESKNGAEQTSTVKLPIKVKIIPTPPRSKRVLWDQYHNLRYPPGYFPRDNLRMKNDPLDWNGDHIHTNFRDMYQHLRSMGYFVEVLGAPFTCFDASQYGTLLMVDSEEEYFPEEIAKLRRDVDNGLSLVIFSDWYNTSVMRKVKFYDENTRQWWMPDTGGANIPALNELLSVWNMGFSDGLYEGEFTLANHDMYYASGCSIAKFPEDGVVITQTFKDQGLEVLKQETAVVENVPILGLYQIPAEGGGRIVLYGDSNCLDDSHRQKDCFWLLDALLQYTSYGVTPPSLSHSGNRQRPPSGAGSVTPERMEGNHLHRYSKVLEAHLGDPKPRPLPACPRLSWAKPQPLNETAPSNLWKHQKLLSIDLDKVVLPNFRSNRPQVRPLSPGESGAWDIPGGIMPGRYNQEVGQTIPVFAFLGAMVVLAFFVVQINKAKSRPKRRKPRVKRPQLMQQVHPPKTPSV

Mus musculus [2] = experiment: Antilipogenic activity in CD1 mouse assessed as reduction of HMG-CoA synthase gene expression at 10 mg/kg, ip every 6 hrs for 24 hrs; assay type: functional; set-up: scale not given: the % may be the effect or the level left; details: route intraperitoneal
Outline: (§1)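 Male CD1 mice, n = 5 per group, given 10 or 30 mg/kg/dose intraperitoneally every 6 h for 24 h (acute 24 h efficacy). Hepatic HMG-CoA synthase, fatty acid synthase and LDL receptor gene expression were measured in liver tissue samples. Cholesterol and fatty acid synthetic pathway activity was measured in the animals.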

Mus musculus [3] = experiment: Antilipogenic activity in CD1 mouse assessed as reduction of LDL receptor gene expression at 30 mg/kg, ip every 6 hrs for 24 hrs; assay type: functional; set-up: scale not given: the % may be the effect or the level left; details: route intraperitoneal; outline: as §1
HepG2 [4] = experiment: Inhibition of LDL receptor gene expression in HepG2 cells; assay type: functional, cell-based; details: Homo sapiens
HepG2 [5] = experiment: Inhibition of cholesterol synthesis in HepG2 cells; assay type: functional, cell-based; details: Homo sapiens
Liver [6] = experiment: Inhibition of fatty acid synthesis in rat liver at 10 uM; assay type: functional
[7] = biological target: Urokinase-type plasminogen activator (Homo sapiens, UniProt P00749); experiment: Inhibition of urokinase
Mus musculus [8] = experiment: Antilipogenic activity in CD1 mouse assessed as reduction of fatty acid synthase gene expression at 30 mg/kg, ip every 6 hrs for 24 hrs; assay type: functional; set-up: scale not given: the % may be the effect or the level left; details: route intraperitoneal; outline: as §1
Liver [9] = experiment: Reduction of fatty acid synthase expression in mouse liver; assay type: functional, tissue-based
[10] = biological target: Low-density lipoprotein receptor (Homo sapiens) (UniProt P01130); experiment: Inhibition of LDL receptor-mediated LDL internalization in HepG2 cells; assay type: cell-based
Sequence of Low-density lipoprotein receptor (Homo sapiens) (P01130 whole entry): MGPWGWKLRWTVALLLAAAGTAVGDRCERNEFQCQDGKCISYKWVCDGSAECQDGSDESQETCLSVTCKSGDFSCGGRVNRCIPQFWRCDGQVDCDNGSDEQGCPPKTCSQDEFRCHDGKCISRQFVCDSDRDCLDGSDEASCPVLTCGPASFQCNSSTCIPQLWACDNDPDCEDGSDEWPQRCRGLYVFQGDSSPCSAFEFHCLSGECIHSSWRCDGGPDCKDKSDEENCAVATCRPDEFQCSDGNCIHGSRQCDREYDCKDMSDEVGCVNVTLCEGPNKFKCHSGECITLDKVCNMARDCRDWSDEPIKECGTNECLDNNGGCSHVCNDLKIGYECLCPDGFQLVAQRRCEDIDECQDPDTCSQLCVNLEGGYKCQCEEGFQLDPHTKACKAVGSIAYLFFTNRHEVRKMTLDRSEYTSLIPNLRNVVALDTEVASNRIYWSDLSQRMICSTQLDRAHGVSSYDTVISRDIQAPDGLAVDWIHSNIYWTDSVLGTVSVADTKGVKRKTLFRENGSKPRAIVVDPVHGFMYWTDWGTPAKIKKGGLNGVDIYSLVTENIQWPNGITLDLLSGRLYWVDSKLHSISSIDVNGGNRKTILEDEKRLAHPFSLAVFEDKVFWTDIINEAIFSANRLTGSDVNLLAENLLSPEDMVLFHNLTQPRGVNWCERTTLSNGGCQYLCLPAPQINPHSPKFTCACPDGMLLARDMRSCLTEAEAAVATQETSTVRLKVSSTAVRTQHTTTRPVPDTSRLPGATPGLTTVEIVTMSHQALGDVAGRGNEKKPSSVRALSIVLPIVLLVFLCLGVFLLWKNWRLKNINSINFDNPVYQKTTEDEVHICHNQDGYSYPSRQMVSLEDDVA

HepG2 [11] = experiment: Inhibition of nuclear translocation of SREBP in HepG2 cells at 10 uM; assay type: functional, cell-based; details: Homo sapiens
Outline: (§2)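 Hep-G2 human liver cells in culture were treated at 10 µM. SREBP proteolytic processing and nuclear translocation were then assessed.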

Mus musculus [12] = experiment: Antilipogenic activity in CD1 mouse assessed as inhibition of cholesterol synthetic pathway at 30 mg/kg, ip every 6 hrs for 24 hrs; assay type: functional; set-up: scale not given: the % may be the effect or the level left; details: route intraperitoneal; outline: as §1
Hepatocyte = experiment: Reduction of fatty acid synthase expression in mouse hepatocytes; assay type: functional, cell-based
Hep-G2 (Homo sapiens) = experiment: Reduction of HMG-CoA synthase expression in human Hep-G2 cells
HepG2 [13] = experiment: Inhibition of proteolytic processing of SREBP in HepG2 cells at 10 uM; assay type: functional, cell-based; details: Homo sapiens; outline: as §2
Mus musculus [14] = experiment: Antilipogenic activity in CD1 mouse assessed as inhibition of fatty acid synthetic pathway at 30 mg/kg, ip every 6 hrs for 24 hrs; assay type: functional; set-up: scale not given: the % may be the effect or the level left; details: route intraperitoneal; outline: as §1
Mus musculus [15] = experiment: Antilipogenic activity in CD1 mouse assessed as reduction of fatty acid synthase gene expression at 10 mg/kg, ip every 6 hrs for 24 hrs; assay type: functional; set-up: scale not given: the % may be the effect or the level left; details: route intraperitoneal; outline: as §1
Liver [16] = experiment: Reduction of HMG-CoA synthase expression in mouse liver; assay type: functional, tissue-based
Mus musculus [17] = experiment: Antilipogenic activity in CD1 mouse assessed as inhibition of fatty acid synthetic pathway at 10 mg/kg, ip every 6 hrs for 24 hrs; assay type: functional; set-up: scale not given: the % may be the effect or the level left; details: route intraperitoneal; outline: as §1
[18] = Oral bioavailability in rat; assay type: ADME, organism-based; details: in vivo
Mus musculus [19] = experiment: Antilipogenic activity in CD1 mouse assessed as reduction of HMG-CoA synthase gene expression at 30 mg/kg, ip every 6 hrs for 24 hrs; assay type: functional; set-up: scale not given: the % may be the effect or the level left; details: route intraperitoneal; outline: as §1
Coagulation factor X = Coagulation factor X (Homo sapiens, UniProt P00742); experiment: Inhibition of factor 10a
Sequence of Coagulation factor X (P00742 41-179 limits assumed): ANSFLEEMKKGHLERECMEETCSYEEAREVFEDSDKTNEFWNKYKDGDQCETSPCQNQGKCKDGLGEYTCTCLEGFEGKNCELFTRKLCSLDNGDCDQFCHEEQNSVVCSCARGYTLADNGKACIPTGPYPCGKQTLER
Sequence of Coagulation factor X (P00742 235-488 limits assumed): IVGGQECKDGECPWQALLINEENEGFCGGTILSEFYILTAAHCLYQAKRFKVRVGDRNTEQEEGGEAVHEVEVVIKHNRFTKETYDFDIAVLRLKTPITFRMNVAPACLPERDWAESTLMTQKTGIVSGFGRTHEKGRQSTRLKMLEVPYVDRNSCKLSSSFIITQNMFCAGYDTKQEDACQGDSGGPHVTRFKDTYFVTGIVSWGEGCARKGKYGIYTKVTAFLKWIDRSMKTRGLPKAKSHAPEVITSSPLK

Liver [20] = experiment: Inhibition of cholesterol synthesis in rat liver; assay type: functional, tissue-based
HepG2 [21] = experiment: Inhibition of fatty acid synthesis in HepG2 cells at 10 uM; assay type: functional; details: Homo sapiens
[22] = Plasma clearance in rat; assay type: ADME, organism-based
Mus musculus [23] = experiment: Antilipogenic activity in CD1 mouse assessed as inhibition of cholesterol synthetic pathway at 10 mg/kg, ip every 6 hrs for 24 hrs; assay type: functional; set-up: scale not given: the % may be the effect or the level left; details: route intraperitoneal; outline: as §1

With `CCOc1ccccc1CCN(C(=O)c1ccc(CN(CC)CC)cc1)C1CCNC1` (stereo not given) the IC50 [1] was 16000 nM.

In the case of `CC(C)Oc1ccc(C(=O)N(Cc2ccccc2Cl)C2CCNC2)cc1` (stereo not given), the IC50 [1] is reported as over 5000 nM.

`COC[C@@H]1CCCN1Cc1ccc(C(=O)N(CCc2ccccc2OC)C2CCNC2)cc1` (stereo not given in full) gave an IC50 [1] of 140 nM.

For `CCN(CC)Cc1ccc(C(=O)N(CCc2ccc(Cl)cc2)C2CCNC2)cc1` (stereo not given), the IC50 [1] was 3700 nM.

`COc1ccccc1CCN(C(=O)c1ccc(CN2CC3CCCC2C3)cc1)C1CCNC1` (stereo not given) gave an IC50 [1] of 29 nM.

`CCN(CC)Cc1ccc(C(=O)N(CCc2ccccc2OC)[C@H]2CCNC2)cc1` gave an IC50 [1] of 970 nM.

In the case of `CCN(CC)Cc1ccc(C(=O)N(CCc2ccccc2Cl)C2CCNC2)cc1` (stereo not given), the IC50 [1] is reported as 840 nM.

`CC(C)Oc1ccc(C(=O)N(CCc2ccccc2F)C2CCNC2)cc1` (stereo not given) showed an IC50 [1] of 9000 nM.

For `CCN(CC)Cc1ccc(C(=O)N(CCc2ccccc2OC)[C@@H]2CCNC2)cc1`, the Activity (Mus musculus [2]) was over 80%, the IC50 [1] was 170 nM and the Activity (Mus musculus [3]) was 35%. For the same compound, the Activity (HepG2 [4]) was “Active”, the EC50 (HepG2 [5]) was 600 nM and the inhibition at 10 µM (Liver [6]) was 43%. For the same compound, the IC50 [7] was 50000 nM, the Activity (Mus musculus [8]) was 75% and the EC50 (Liver [9]) was 2000 nM. The Activity [10] was “Active”, the Activity (HepG2 [11]) was “Active” and the Activity (Mus musculus [12]) was 80%. For the same compound, the EC50 (Hepatocyte) was 2000 nM, the EC50 (Hep-G2 (Homo sapiens)) was 300 nM and the Activity (HepG2 [13]) was “Active”. It also gave an Activity (Mus musculus [14]) of 80%, an Activity (Mus musculus [15]) of 50% and an EC50 (Liver [16]) of 300 nM. For the same compound, the Activity (Mus musculus [17]) was 50%, the bioavailability [18] was 5% and the Activity (Mus musculus [19]) was over 80%. The IC50 (Coagulation factor X) was 100000 nM, the EC50 (Liver [20]) was 600 nM and the inhibition at 10 µM (HepG2 [21]) was 43%. The clearance [22] was 75 mL/min/kg and the Activity (Mus musculus [23]) was 50%.

Compound `O=C(c1ccc(OCc2ccccc2)cc1)N(CCc1ccccc1Cl)C1CCNC1` (stereo not given) has an IC50 [1] of 590 nM.

`O=C(c1ccc(OCc2ccccc2)cc1)N(CCc1cccc(Cl)c1)C1CCNC1` (stereo not given) gave an IC50 [1] of 510 nM.

For `CC(C)Oc1ccc(C(=O)N(CCc2cccc(Cl)c2)C2CCNC2)cc1` (stereo not given), the IC50 [1] was 9600 nM.

For `COc1ccccc1CCN(C(=O)c1ccc(CN2CCCC(c3ccccc3C)C2)cc1)C1CCNC1` (stereo not given), the IC50 [1] was 37 nM.

With `CCN(CC)Cc1ccc(C(=O)N(CCc2ccccc2C)C2CCNC2)cc1` (stereo not given) the IC50 [1] was 1600 nM.

In the case of `CCN(CC)Cc1ccc(C(=O)N(CCc2ccccc2OC)C2CCNC2)cc1` (stereo not given), the IC50 [1] is reported as 540 nM.
